This excerpt belongs to a sample that is enriched for hits.
T cruzi inh – T. cruzi replication inhibition | inhibition, % (no concentration beside the values) | T. cruzi beta-gal in NIH3T3, luminescence, 90 h | 300,000 tested, 1.4% active;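 active = mean inhibition across valid replicates above about 55%, limit read from the data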;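 also: signal also drops with host cell toxicity which is not excluded here; 0% = plate median of DMSO wells and 100% = zero luminescence signal; higher percent means less beta-gal luminescence so fewer parasites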
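Test system: β-gal T. cruzi (Tulahuen C4) inside NIH/3T3 cells / Quantity: 5,000 cells/well / Measured by: luminescence from GalScreen with 0.05% NP40, read after 60 min / Medium: DMEM plus 2% FBS / Measure: parasite load inhibition, % / Reagent: Tulahuen C4 trypomastigotes, 5000/well / Schedule: co-culture of at least 90 h after 3 h attachment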
MPTP block – permeability transition pore inhibition. isolated mouse mitochondria, Ca2+ swelling absorbance, 30 min. inhibition, % at 10 µM. 360,000 tested, 1.4% active;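 active = inhibition of 50% or more, scaled per plate between neutral and stimulator controls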;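 also: 0% = DMSO wells given calcium and 100% = 1 mM EGTA wells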
DTT redox prof – compounds producing H2O2 with reducing agent – biochemical, NIH compound library profiling, artefact control for MLSCN library redox annotation, primary screen; 200,000 tested, 0.03% active; activation, % at 10 µM; DTT-dependent redox cycling H2O2, phenol red/HRP absorbance; 100% = 100 µM peroxide control, 0% = buffer;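 active = activation of at least 50% relative to the plate's high and low controls in the primary single-dose screen; inactive = activation below 50%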;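 also: compound incubated with DTT at 0.8 mM final as the reducing agent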
L major viab – inhibitors of Leishmania major promastigote growth; Leishmania major promastigotes, resazurin fluorescence viability; inhibition, % at 10 µM; 200,000 tested, 9% active; AID 1063; in the data active = inhibition above about 50%;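 also: promastigotes grown with compound for 44 hours at 28 °C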
Lipid droplet – hepatic lipid droplet formation modulation; inhibition, % at 6.5 µM; 240,000 tested, 0.4% active; AML12 mouse hepatocytes, oleate lipid droplets, BODIPY imaging;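 active = lipid droplet intensity inhibited by at least 50%, with more than 500 cells counted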
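System: AML12 hepatocytes (mouse). Probe or stimulus: oleic acid at 100 µM to induce lipid droplet formation. Times: overnight treatment with compound plus oleate. Detection: Image-based BODIPY and DAPI two-channel analysis. Evaluation: percent inhibition of filter-corrected integrated lipid droplet intensity per well.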
Rh123 counter – membrane potential counter-screen of mitochondrial pore inhibitors | shares compounds with MPTP block | isolated mitochondria, Rhodamine 123 fluorescence | inhibition, % at 10 µM | 5,000 tested, 78% active | AID 624504; in the data active = inhibition above about 22%;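 also: 0% = DMSO vehicle and 100% = positive control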
MPTP abs DR – MPTP inhibition, dose response swelling confirmation | shares compounds with MPTP block | isolated mitochondria swelling, absorbance | IC50, µM | 780 tested, 58% active | AID 651561; in the data active = IC50 below about 20 µM
MPTP counter DR – active in counter-screen for permeability transition pore inhibitors. shares compounds with MPTP block. isolated mitochondria counterscreen, fluorescence read-out. IC50, µM. 780 tested, 49% active; in the data active = IC50 below about 80 µM
The depositor's hits bear a star.

Screening N#CCc1ccc(NC(=O)Nc2cccc(Cl)c2)cc1 returned T cruzi inh 16, MPTP block 90*, DTT redox prof 3, L major viab 6, Lipid droplet 1 and Rh123 counter 107*.
For COc1ccc(Nc2nc(S(=O)(=O)c3ccc(C)cc3)c(Cl)s2)cc1 the results were T cruzi inh 11, MPTP block 59*, DTT redox prof 1, L major viab 46, Lipid droplet -38 and Rh123 counter 76*.
CC1CCc2nc3sc4c(c3c(N)c2C1)CCCC4 (stereo not drawn) was read as T cruzi inh 25, MPTP block 88*, DTT redox prof -1, L major viab 92*, Lipid droplet 19 and Rh123 counter 81*.
Screening O=C(COC(=O)COc1ccccc1)Nc1ncc([N+](=O)[O-])s1 returned MPTP block -2.
`O=c1c2cc(NC(=S)NCCN3CCCCCC3)ccc2nc2n1CCCCC2` gave T cruzi inh 8, MPTP block 2, DTT redox prof 0, L major viab 7 and Lipid droplet 23.
COC(=O)C1=C(C)N(Cc2ccccc2)C(=NCc2cccc(C(F)(F)F)c2)N[C@H]1c1cccc(F)c1 was read as T cruzi inh 45, MPTP block 80*, Lipid droplet -3 and Rh123 counter -5.
CS(=O)(=O)c1ccc2nc(NC(=O)Nc3ccc(Cl)cc3)sc2c1 was read as T cruzi inh -1, MPTP block 95*, DTT redox prof 0, L major viab -1, Lipid droplet -48 and Rh123 counter 78*.
Screening O=C(CSc1nc2ccccc2nc1N1CCCC1)Nc1ccc(Cl)cc1 returned T cruzi inh 16, MPTP block 1 and Lipid droplet 8.
`CCN(C[C@H]1N[C@@](CC)(C(=O)OC)[C@H]2C(=O)N(C)C(=O)[C@@H]12)S(=O)(=O)c1ccc(F)cc1` gave MPTP block 0.
Cc1cc(C)c2sc(N(CCCN(C)C)C(=O)c3ccc(S(=O)(=O)N4CCCc5ccccc54)cc3)nc2c1 was read as T cruzi inh 60*, MPTP block 64* and Rh123 counter -16.
Screening O=C(O)C[C@H]1c2ccccc2S(=O)(=O)N1C1CCCC1 returned T cruzi inh -14 and MPTP block 2.
`Cc1oc(S(=O)(=O)N2CCCCC2)cc1NC(=O)Nc1ccc(Cl)cc1` gave T cruzi inh 10, MPTP block 84*, Lipid droplet -26 and Rh123 counter 79*.
Screening CN1CCC(NC(=O)Nc2ccc(Br)cc2)CC1 returned T cruzi inh 61*, MPTP block 67*, Lipid droplet 2 and Rh123 counter 83*.
`O=C(O)CCCNC(=O)Cc1ccccc1` gave T cruzi inh 6, MPTP block 0 and Lipid droplet 2.
`CSc1ccccc1CNc1nc(NCC2CC2)nc2ccsc12` gave MPTP block 91* and Rh123 counter 102*.
Screening CCCCNc1c(-c2ccc(Sc3ccc(OC)cc3)cc2)nc2cc(C)ccn12 returned MPTP block 60* and Rh123 counter 97*.
Screening CC(C)OC(=O)CSc1nc(Cc2cccs2)nc2ccccc12 returned T cruzi inh 7, MPTP block 1, DTT redox prof 0, L major viab -4 and Lipid droplet 0.
Screening CCn1cc(CN2CCCC(CO)(Cc3ccc(F)cc3)C2)c2ccccc21 (stereo not drawn) returned T cruzi inh 51, MPTP block 2 and Lipid droplet -15.
For O=C(CN1C(=O)CCC1=O)Nc1cccc2c1C(=O)NC2=O the results were T cruzi inh -8, MPTP block -1, DTT redox prof -4, L major viab -11 and Lipid droplet -11.
`COc1ccc(C2CC(c3ccccc3)=NN2C(=O)CCC(=O)O)cc1` (stereo not drawn) gave T cruzi inh 10, MPTP block -1 and Lipid droplet -1.
CC(C)CCN1CCN(Cc2ccsc2)CC1CCO (stereo not drawn) was read as T cruzi inh 2, MPTP block -2, DTT redox prof -1, L major viab -3 and Lipid droplet 8.
Screening CCOC(=O)c1ccc(NC(=O)N2CCN(c3cccc(OC)c3)CC2)cc1 returned T cruzi inh 12, MPTP block 0, DTT redox prof 1, L major viab 18 and Lipid droplet -2.
O=C(Cc1sc(-c2ccccc2)nc1-c1ccccc1)Nc1ccc(Cl)cc1 was read as T cruzi inh 7, MPTP block 69*, DTT redox prof 0, L major viab -1, Lipid droplet 11, Rh123 counter 6, MPTP abs DR 12* and MPTP counter DR <2.5*.
Screening Nc1nc2ccccc2n1CCOc1ccccc1Cl returned T cruzi inh 36, MPTP block 74*, DTT redox prof 0, L major viab 100*, Rh123 counter 19, MPTP abs DR 9* and MPTP counter DR 27*.
Screening Cc1ccc(-n2cnc3c(sc4nc(N5CCOCC5)c5c(c43)CCCC5)c2=O)cc1 returned T cruzi inh inconclusive, MPTP block 4 and Lipid droplet 2.
For CCCCCCSc1nsc(NC(=O)CC(C)C)n1 the results were T cruzi inh 39, MPTP block 78*, DTT redox prof 0, L major viab 13, Lipid droplet -5 and Rh123 counter 92*.
CCc1ccc(Nc2cc(=O)n(C3CCCCC3)c(=O)[nH]2)cc1 was read as T cruzi inh 10, MPTP block 63*, DTT redox prof 0, L major viab 5, Lipid droplet -2 and Rh123 counter 107*.
For Cc1ccc(NC(=S)NNc2ncc(C(F)(F)F)cc2Cl)cc1 the results were T cruzi inh -10, MPTP block -6, DTT redox prof 0, L major viab -3 and Lipid droplet 28.
S=C(Nc1ccc(Br)cc1)NC1CCCC1 was read as T cruzi inh -7, MPTP block 95*, DTT redox prof 0, L major viab 1, Lipid droplet -1 and Rh123 counter 97*.
`CCc1ccc(-c2cc3c(=O)n(CC(=O)NCCCN4CCC(Cc5ccccc5)CC4)nc(C)n3n2)cc1` gave T cruzi inh 0, MPTP block 98*, Lipid droplet -16, Rh123 counter -3, MPTP abs DR 3* and MPTP counter DR >80.

Screening results (PubChem)
